Published values from different studies.
Protocols differ between the studies behind these lines.
SLC22A12: Solute carrier family 22 member 12 (SLC22A12, Homo sapiens, UniProt Q96S37)
CSNK1A1: Casein kinase I isoform alpha (CSNK1A1, Homo sapiens, UniProt P48729)
HDAC10: Polyamine deacetylase HDAC10 (HDAC10, Homo sapiens, UniProt Q969S8)
HDAC7: Histone deacetylase 7 (HDAC7, Homo sapiens, UniProt Q8WUI4)
PLA2G6: 85/88 kDa calcium-independent phospholipase A2 (PLA2G6, Homo sapiens, UniProt O60733)

| SMILES | target | read-out | action | method | setting | IC50 |
| --- | --- | --- | --- | --- | --- | --- |
| O=C(O)CCc1nccc2c3ccccc3n(Cc3ccc(Br)c4ccccc34)c12 | SLC22A12 | transporter uptake | inhibitor | radiometric | – | 13.8 µM |
| Cc1cc(N)c2ccccc2[n+]1CCCCCCCCCC[n+]1c(C)cc(N)c2ccccc21 | Solute carrier family 22 member 2 (SLC22A2, Homo sapiens, UniProt O15244) | transporter uptake | inhibitor | fluorescence | – | 0.0882 µM |
| c1ccc(-c2occc2-c2ccnc3ccccc23)nc1 | CSNK1A1 | enzyme activity | inhibitor | ADP detection | – | > 30 µM |
| O=C(CNc1cccc2c1C(=O)N(C1CCC(=O)NC1=O)C2=O)NCCCCCCN1CCc2c(c3ccccc3n2Cc2ccc(C(=O)NO)cc2)C1 (centres unmarked) | HDAC10 | enzyme activity | inhibitor | fluorescence | – | 0.022 µM |
| COc1ccc(N(Cc2csc(-c3ccc(C)cc3)n2)C(=O)CCCCCC(=O)NO)cc1 | HDAC7 | enzyme activity | inhibitor | – | – | > 10 µM |
| COc1c(Cl)cccc1Nc1c(-c2ccncc2OC[C@@H]2COCCO2)[nH]c2c1C(=O)NCC2 | Epithelial discoidin domain-containing receptor 1 (DDR1, Homo sapiens, UniProt Q08345) | ligand displacement | – | TR-FRET | – | 0.11 µM |
| CC(=O)N[C@@H](CC(C)C)C(=O)N[C@@H](CC(C)C)C(=O)N[C@H](C=O)CCCNC(=N)N | Kallikrein-1 (KLK1, Homo sapiens, UniProt P06870) | enzyme activity | inhibitor | – | – | 3.9 µM |
| Fc1ccc(-c2nn3cc(C(F)(F)F)ccc3c2-c2ccncc2)cc1 | CSNK1A1 | enzyme activity | inhibitor | ADP detection | – | > 15 µM |
| O=C1CCC(c2ccc(OCC(=O)OCCCCc3cn(CCCCCCN4CCc5c(c6ccccc6n5Cc5ccc(C(=O)NO)cc5)C4)nn3)cc2)C(=O)N1 (centres unmarked) | HDAC10 | enzyme activity | inhibitor | fluorescence | – | 0.015 µM |
| c1coc(-c2n[nH]cc2-c2ccnc3ccccc23)c1 | CSNK1A1 | enzyme activity | inhibitor | ADP detection | – | 3.4 µM |
| Nc1ncnc2c1ncn2[C@@H]1O[C@H](CSCC[C@H](N)C(=O)O)[C@@H](O)[C@H]1O | Histone-lysine N-methyltransferase SETD2 (SETD2, Homo sapiens, UniProt Q9BYW2) | enzyme activity | inhibitor | – | – | 2.11 µM |
| O=C(CCCCc1ccc(CO)cc1)C(F)(F)C(F)(F)F | PLA2G6 | enzyme activity | inhibitor | – | – | 0.63 µM |
| CN1CCC(CNc2ccc3ncc(-c4cccc(OC(F)(F)F)c4)n3n2)CC1 | Beta-2 adrenergic receptor (ADRB2, Homo sapiens, UniProt P07550) | cAMP | antagonist | – | – | 8.31 µM |
| Fc1ccc(-c2nn3cc(F)ccc3c2-c2ccncc2)cc1 | CSNK1A1 | enzyme activity | inhibitor | ADP detection | – | 2.4 µM |
| O=C(COc1ccc(C2CCC(=O)NC2=O)cc1)NCCCCCCN1CCc2c(c3ccccc3n2Cc2ccc(C(=O)NO)cc2)C1 (centres unmarked) | HDAC10 | enzyme activity | inhibitor | fluorescence | – | 0.023 µM |
| O=C(CCCCc1ccc(CO)cc1)C(F)(F)F | PLA2G6 | enzyme activity | inhibitor | – | – | 1.1 µM |
| O=C(O)/C=C/c1nccc2c3ccccc3n(Cc3ccc(Br)c4ccccc34)c12 | SLC22A12 | transporter uptake | inhibitor | radiometric | – | 3.02 µM |
| Oc1ccn2nc(-c3ccc(F)cc3)c(-c3ccncc3)c2c1 | CSNK1A1 | enzyme activity | inhibitor | ADP detection | – | 0.84 µM |
| CC(C)C1=CC2=CC(=O)[C@H]3C(C)(C)CCC[C@]3(C)C2=C(O)C1=O (racemic) | Farnesyl pyrophosphate synthase (FDPS, Homo sapiens, UniProt P14324) | enzyme activity | inhibitor | – | – | 0.12 µM |
| COc1ccc(N(Cc2nc(-c3ccc(F)cc3)cs2)C(=O)CCCCCC(=O)NO)cc1 | HDAC7 | enzyme activity | inhibitor | – | – | > 10 µM |
| CCc1oc2cc(F)c(F)cc2c1C(=O)c1cc(Br)c(O)c(Br)c1 | SLC22A12 | transporter uptake | inhibitor | radiometric | oocytes | 0.245 µM |
| c1ccc(-c2n[nH]cc2-c2ccncn2)nc1 | CSNK1A1 | enzyme activity | inhibitor | ADP detection | – | > 30 µM |
| COc1ccc2c(-c3ccncc3)c(-c3ccc(F)cc3)nn2c1 | CSNK1A1 | enzyme activity | inhibitor | ADP detection | – | 2.4 µM |
| CCCS(=O)(=O)NC(=O)c1cc2ccccc2n1Cc1ccc(C2CC2)c2ccccc12 | SLC22A12 | transporter uptake | inhibitor | radiometric | – | 5.56 µM |
| Oc1ccccc1-c1n[nH]cc1-c1ccnc2ccccc12 | CSNK1A1 | enzyme activity | inhibitor | ADP detection | – | 3.1 µM |
| O=C(NS(=O)(=O)C1CC1)c1cc2ccccc2n1Cc1ccc(C2CC2)c2ccccc12 | SLC22A12 | transporter uptake | inhibitor | radiometric | – | 5.8 µM |
| c1ccc(-c2[nH]ccc2-c2ccnc3ccccc23)nc1 | CSNK1A1 | enzyme activity | inhibitor | ADP detection | – | > 30 µM |
| CC(C)(C)c1ccn2nc(-c3ccc(F)cc3)c(-c3ccncc3)c2c1 | CSNK1A1 | enzyme activity | inhibitor | ADP detection | – | 8.7 µM |
| O=C(NO)c1ccc(Cn2cnc3c(Nc4cccc([N+](=O)[O-])c4)ncnc32)cc1 | HDAC7 | enzyme activity | inhibitor | – | – | 0.117 µM |
